Assay results reported in PMC6800648 (Cell chemical biology, 2019).
Values belong to the compound of their own block, whether it stands above or below them. Numbered stars: 1 amine (or outer) side, 2 acyl side, 3 side chain; on linkers, the order of the positions; unused ones are H or OH. Square brackets hold non-standard residues; d marks the D form. Peptide text beside a SMILES is read from it. * marks the point of attachment. NH(CH2CH2O)11C2H4NHBiotinyl = O=C(CCCC[C@@H]1SC[C@@H]2NC(=O)N[C@@H]21)NCCOCCOCCOCCOCCOCCOCCOCCOCCOCCOCCOCCN*; X2 = COc1ccc(CN(C)CCCC[C@H](N[*:1])C(=O)[*:2])cc1; X5 = CN(CCCC[C@H](N[*:1])C(=O)[*:2])Cc1ccc(F)cc1; X8 = O=C([C@H](CCCCN(C1CCC1)C1CCC1)N[*:1])[*:2]; X3 = CN(CCCC[C@H](N[*:1])C(=O)[*:2])Cc1ccccc1; X7 = CN(CCCC[C@H](N[*:1])C(=O)[*:2])C1CCCCC1; X1 = CCCN(CCCC[C@H](N[*:1])C(=O)[*:2])C(C)C; X6 = CN(CCCC[C@H](N[*:1])C(=O)[*:2])C1CCCC1; Lys(Et,iPr) = CCN(CCCC[C@H](N)C(=O)O)C(C)C; X4 = COC(C)N(C)CCCC[C@H](N[*:1])C(=O)[*:2]; Benzoyl(4-tBu) = CC(C)(C)c1ccc(C(=O)*)cc1; X9 = O=C([C@H](CCCCN1CCCCC1)N[*:1])[*:2]; Lys(Et2) = CCN(CC)CCCC[C@H](N)C(=O)O; Lys(Me2) = CN(C)CCCC[C@H](N)C(=O)O; NMeA = CN[C@@H](C)C(=O)O

What was measured:
CBX7 chromodomain [1] = target: T1, CBX7 chromodomain (Homo sapiens, UniProt O95931); assay: Fluorescence polarization; type: biochemical; details: 30 μM CBX7 chromodomain, 100 nM FAM-ANRIL-RNA
T1 sequence (O95931 1-62): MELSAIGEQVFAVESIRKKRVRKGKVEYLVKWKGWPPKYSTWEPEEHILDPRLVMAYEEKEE
How it was run: (§1)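 Buffer: 25 mM Tris-HCl pH 7.4, 100 mM NaCl, 0.05% Tween-20, 2 mM DTT; 100 nM FAM-dsDNA or FAM-ANRIL-RNA; 0.2% DMSO; 30 min at RT. Compound titration: eight-point three-fold series from 100 µM with 30 µM CBX7 chromodomain. Ratio mode: CBX7 and test compound co-diluted at fixed 3:1 from 300 µM/100 µM. Polarisation normalised to a no-protein control; α fitted by the Stockton-Ehlert allosteric model.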

CBX7 chromodomain [2] = target: T1, CBX7 chromodomain; assay: Fluorescence polarization; type: biochemical; details: 30 μM CBX7 chromodomain, 100 nM FAM-dsDNA
How it was run: as §1

CBX7 [3] = target: T2, CBX7 (Mus musculus, UniProt Q8VDS3); assay: Polycomb in-vivo Assay; type: cell-based; details: for activity in the Polycomb in-vivo Assay (reactivation of GFP expression): 48-hour treatment, flow cytometry
T2 sequence (Q8VDS3 2-69 limits assumed): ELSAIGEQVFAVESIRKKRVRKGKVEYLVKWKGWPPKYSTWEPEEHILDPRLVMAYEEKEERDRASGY

CBX7 chromodomain [4] = target: T1, CBX7 chromodomain; assay: Electrophoretic mobility shift assay; type: biochemical; details: EMSA, 150 mM CBX7 and 100 nM FAM-dsDNA probe, 1:3 ratio of compound to CBX7
How it was run: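 Buffer: 25 mM Tris-HCl pH 7.4, 100 mM NaCl, 0.05% Tween-20, 2 mM DTT. Compound runs used 150 µM CBX7 with 100 nM FAM-DNA probe and 50 µM test compound (0.3% DMSO); protein-only runs used a three-fold CBX7 series. Binding 20 min on ice. Native 10% Tris-glycine gel at 100 V, 4°C, 90 min in the dark. FAM fluorescence imaged, then Coomassie-stained.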

[5] = tested on: 120 purified Kme reader domains; assay: Chromatin-associated domain array; type: binding; details: biotinylated ligand, fluorescently tagged streptavidin visualization
canonical PRC1 complex = assay: Chemiprecipitation; type: binding, human; details: PC3 cell lysates, western blot
How it was run: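 PC3 cells in DMEM/F12 plus 10% FBS were grown to 80–90% confluency, trypsinised, PBS-washed twice, and lysed fresh or after flash freezing. Lysates were pulled down with biotinylated test compounds. Beads were boiled in Laemmli buffer at 95 °C for 3 min, with 1% input. Proteins were separated by SDS-PAGE and blotted to PVDF. Primary antibody overnight at 4°C; infrared secondaries (1:10,000).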

CBX7 [6] = target: T3, CBX7 (Mus musculus, UniProt Q8VDS3); type: cell-based; details: TetOFF reporter cell line; UNC4976 compared to UNC3866 treatment
T3 sequence (Q8VDS3 1-158): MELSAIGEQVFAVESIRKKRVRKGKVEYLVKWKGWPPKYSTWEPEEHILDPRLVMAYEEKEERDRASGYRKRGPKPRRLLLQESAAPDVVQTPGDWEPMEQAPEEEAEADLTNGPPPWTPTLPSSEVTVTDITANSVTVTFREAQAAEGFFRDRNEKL

mESCs = assay: CellTiter-Glo viability assay in mESCs; type: cell-based, mouse; details: 48 hr
How it was run: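 Mouse ES cells, 5,000 per well, exposed in technical triplicate for 48 hr at 37°C to a ten-point three-fold dilution series prepared from 50 mM DMSO stocks (0.2% DMSO final). Media-only wells served as negative controls. After equilibrating at room temperature, CellTiter-Glo was added, with 2 min shaking and 10 min settling, then luminescence read.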

SMILES: Cc1ccccc1Cn1c(=N)n(CC(O)c2ccc(Cl)c(Cl)c2)c2ccccc21.Cl (stereo not shown) [MS351, reference compound]
change of fluorescence polarization on compound titration (CBX7 chromodomain [1]): did not observe increased fluorescence polarization | change of fluorescence polarization on compound titration (CBX7 chromodomain [2]): did not observe increased fluorescence polarization | activity in the Polycomb in-vivo Assay (reactivation of GFP expression) (CBX7 [3]): inactive | effect on FAM-dsDNA binding to CBX7 (CBX7 chromodomain [4]): did not observe enhancement

SMILES: COc1cccc(C(=O)N2CCN(C(=O)COc3cccc(C)c3)CC2)c1OC [MS452, reference compound]
change of fluorescence polarization on compound titration (CBX7 chromodomain [1]): slight destabilizing effect | change of fluorescence polarization on compound titration (CBX7 chromodomain [2]): slight destabilizing effect | activity in the Polycomb in-vivo Assay (reactivation of GFP expression) (CBX7 [3]): inactive | effect on FAM-dsDNA binding to CBX7 (CBX7 chromodomain [4]): no effect

SMILES: CCN(CC)CCCC[C@H](NC(=O)[C@H](CC(C)C)NC(=O)[C@H](C)NC(=O)[C@H](Cc1ccccc1)NC(=O)c1ccc(C(C)(C)C)cc1)C(=O)N[C@@H](CO)C(=O)NCCOCCOCCOCCOCCOCCOCCOCCOCCOCCOCCOCCNC(=O)CCCC[C@@H]1SC[C@@H]2NC(=O)N[C@@H]21 [UNC4195, 4-(tert-butyl)-N-((2S,5S,8S,11S,14S)-11-(4-(diethylamino)butyl)-14-(hydroxymethyl)-8-isobutyl-5-methyl-3,6,9,12,15,53-hexaoxo-57-((3aS,4S,6aR)-2-oxohexahydro-1H-thieno[3,4-d]imidazol-4-yl)-1-phenyl-19,22,25,28,31,34,37,40,43,46,49-undecaoxa-4,7,10,13,16,52-hexaazaheptapentacontan-2-yl)benzamide, reference compound] ({Benzoyl(4-tBu)}-FAL[Lys(Et2)]S-{NH(CH2CH2O)11C2H4NHBiotinyl})
selectivity profile on CADOR microarray [5]: binding interactions were only detected for all five Polycomb CBX chromodomains and a small subset of CDY chromodomains | pulldown of canonical PRC1 components (CBX4, CBX7, CBX8, RING1B, BMI1) (canonical PRC1 complex): we detected pulldown of CBX4, CBX7, CBX8, RING1B, and BMI1

SMILES: CCN(CC)CCCC[C@H](NC(=O)[C@H](CC(C)C)NC(=O)[C@H](C)N(C)C(=O)[C@H](Cc1ccccc1)NC(=O)c1ccc(C(C)(C)C)cc1)C(=O)N[C@@H](CO)C(=O)OC [UNC4219, methyl N^2-N-((4-(tert-butyl)benzoyl)-L-phenylalanyl)-N-methyl-L-alanyl-L-leucyl-N^6,N^6-diethyl-L-lysyl-L-serinate, reference compound] ({Benzoyl(4-tBu)}-F[NMeA]L[Lys(Et2)]S-OMe)
derepression of the GFP reporter gene / maintenance of Polycomb silencing (CBX7 [6]): unaffected | mESC viability upon compound treatment (mESCs): non-toxic | activity in the Polycomb in-vivo Assay (reactivation of GFP expression) (CBX7 [3]): inactive | effect on FAM-dsDNA binding to CBX7 (CBX7 chromodomain [4]): no effect

SMILES: CCCN(CCCC[C@H](NC(=O)[C@H](CC(C)C)NC(=O)[C@H](C)NC(=O)[C@H](Cc1ccccc1)NC(=O)c1ccc(C(C)(C)C)cc1)C(=O)N[C@@H](CO)C(=O)OC)C(C)C [UNC4971, methyl N^2-(4-(tert-butyl)benzoyl)-L-phenylalanyl-L-alanyl-L-leucyl-N^6-isopropyl-N^6-propyl-L-lysyl-L-serinate] ({Benzoyl(4-tBu)}-FAL[X1]S-OMe)
EC50 (CBX7 [3]): 26.5 ± 3.24 µM

SMILES: COC(=O)[C@H](CO)NC(=O)[C@H](CCCCN(C)Cc1ccccc1)NC(=O)[C@H](CC(C)C)NC(=O)[C@H](C)NC(=O)[C@H](Cc1ccccc1)NC(=O)c1ccc(C(C)(C)C)cc1 [UNC6375, methyl N^6-benzyl-N^2-(4-(tert-butyl)benzoyl)-L-phenylalanyl-L-alanyl-L-leucyl-N^6-methyl-L-lysyl-L-serinate] ({Benzoyl(4-tBu)}-FAL[X3]S-OMe)
EC50 (CBX7 [3]): 2.36 ± 0.115 µM

SMILES: COC(=O)[C@H](CO)NC(=O)[C@H](CCCCN(C)Cc1ccc(F)cc1)NC(=O)[C@H](CC(C)C)NC(=O)[C@H](C)NC(=O)[C@H](Cc1ccccc1)NC(=O)c1ccc(C(C)(C)C)cc1 [UNC6376, methyl N^2-(4-(tert-butyl)benzoyl)-L-phenylalanyl-L-alanyl-L-leucyl-N^6-(4-fluorobenzyl)-N^6-methyl-L-lysyl-L-serinate] ({Benzoyl(4-tBu)}-FAL[X5]S-OMe)
EC50 (CBX7 [3]): 2.22 ± 0.194 µM

SMILES: COC(=O)[C@H](CO)NC(=O)[C@H](CCCCN(C)Cc1ccc(OC)cc1)NC(=O)[C@H](CC(C)C)NC(=O)[C@H](C)NC(=O)[C@H](Cc1ccccc1)NC(=O)c1ccc(C(C)(C)C)cc1 [UNC6483, methyl N^2-(4-(tert-butyl)benzoyl)-L-phenylalanyl-L-alanyl-L-leucyl-N^6-(4-methoxybenzyl)-N^6-methyl-L-lysyl-L-serinate] ({Benzoyl(4-tBu)}-FAL[X2]S-OMe)
EC50 (CBX7 [3]): 2.06 ± 0.135 µM

Continued, values first:

EC50 (CBX7 [3]): 36.6 ± 1.14 µM
SMILES: CCN(CCCC[C@H](NC(=O)[C@H](CC(C)C)NC(=O)[C@H](C)NC(=O)[C@H](Cc1ccccc1)NC(=O)c1ccc(C(C)(C)C)cc1)C(=O)N[C@@H](CO)C(=O)OC)C(C)C [UNC4941, methyl N^2-(4-(tert-butyl)benzoyl)-L-phenylalanyl-L-alanyl-L-leucyl-N^6-ethyl-N^6-isopropyl-L-lysyl-L-serinate] ({Benzoyl(4-tBu)}-FAL[Lys(Et,iPr)]S-OMe)

EC50 (CBX7 [3]): 105 ± 11.3 µM
SMILES: COC(=O)[C@H](CO)NC(=O)[C@H](CCCCN(C)C)NC(=O)[C@H](CC(C)C)NC(=O)[C@H](C)NC(=O)[C@H](Cc1ccccc1)NC(=O)c1ccc(C(C)(C)C)cc1 [UNC5352, methyl N^2-(4-(tert-butyl)benzoyl)-L-phenylalanyl-L-alanyl-L-leucyl-N^6,N^6-dimethyl-L-lysyl-L-serinate] ({Benzoyl(4-tBu)}-FAL[Lys(Me2)]S-OMe)

EC50 (CBX7 [3]): 13.7 ± 0.535 µM
SMILES: COC(=O)[C@H](CO)NC(=O)[C@H](CCCCN(C1CCC1)C1CCC1)NC(=O)[C@H](CC(C)C)NC(=O)[C@H](C)NC(=O)[C@H](Cc1ccccc1)NC(=O)c1ccc(C(C)(C)C)cc1 [UNC6370, methyl N^2-(4-(tert-butyl)benzoyl)-L-phenylalanyl-L-alanyl-L-leucyl-N^6,N^6-dicyclobutyl-L-lysyl-L-serinate] ({Benzoyl(4-tBu)}-FAL[X8]S-OMe)

EC50 (CBX7 [3]): ~20 µM
SMILES: COC(=O)[C@H](CO)NC(=O)[C@H](CCCCN(C)C1CCCC1)NC(=O)[C@H](CC(C)C)NC(=O)[C@H](C)NC(=O)[C@H](Cc1ccccc1)NC(=O)c1ccc(C(C)(C)C)cc1 [UNC6371, methyl N^2-(4-(tert-butyl)benzoyl)-L-phenylalanyl-L-alanyl-L-leucyl-N^6-cyclopentyl-N^6-methyl-L-lysyl-L-serinate] ({Benzoyl(4-tBu)}-FAL[X6]S-OMe)

EC50 (CBX7 [3]): 4.59 ± 0.292 µM
SMILES: COC(=O)[C@H](CO)NC(=O)[C@H](CCCCN(C)C1CCCCC1)NC(=O)[C@H](CC(C)C)NC(=O)[C@H](C)NC(=O)[C@H](Cc1ccccc1)NC(=O)c1ccc(C(C)(C)C)cc1 [UNC6372, methyl N^2-(4-(tert-butyl)benzoyl)-L-phenylalanyl-L-alanyl-L-leucyl-N^6-cyclohexyl-N^6-methyl-L-lysyl-L-serinate] ({Benzoyl(4-tBu)}-FAL[X7]S-OMe)

EC50 (CBX7 [3]): 33.1 ± 1.9 µM
SMILES: COC(=O)[C@H](CO)NC(=O)[C@H](CCCCN1CCCCC1)NC(=O)[C@H](CC(C)C)NC(=O)[C@H](C)NC(=O)[C@H](Cc1ccccc1)NC(=O)c1ccc(C(C)(C)C)cc1 [UNC6374, methyl ((S)-2-((S)-2-((S)-2-((S)-2-(4-(tert-butyl)benzamido)-3-phenylpropanamido)propanamido)-4-methylpentanamido)-6-(piperidin-1-yl)hexanoyl)-L-serinate] ({Benzoyl(4-tBu)}-FAL[X9]S-OMe)

EC50 (CBX7 [3]): 23.7 ± 1.74 µM
SMILES: COC(=O)[C@H](CO)NC(=O)[C@H](CCCCN(C)C(C)OC)NC(=O)[C@H](CC(C)C)NC(=O)[C@H](C)NC(=O)[C@H](Cc1ccccc1)NC(=O)c1ccc(C(C)(C)C)cc1 (stereo partly drawn) [UNC6481, methyl N^2-(4-(tert-butyl)benzoyl)-L-phenylalanyl-L-alanyl-L-leucyl-N^6-(1-methoxyethyl)-N^6-methyl-L-lysyl-L-serinate] ({Benzoyl(4-tBu)}-FAL[X4]S-OMe)
